10 molecules from ChEMBL document CHEMBL1146022, “Replacement of the metabolically labile methyl esters in the alkenyldiarylmethane series of non-nucleoside reverse transcriptase inhibitors with isoxazolone, isoxazole, oxazolone, or cyano substituents” (J Med Chem, 2006) can be followed below.

The target of data set [1] is Human immunodeficiency virus type 1 reverse transcriptase (Human immunodeficiency virus 1, UniProt Q72547). Briefly: Inhibition of recombinant HIV1 reverse transcriptase measured as inhibition of incorporation of [32P]GTP in rCDG primer. The data set is classed as functional. The gist of the method: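 Purified recombinant HIV-1 RT p66/p51 heterodimer. Polymerase activity followed as [32P]GTP incorporation on poly(rC)/oligo(dG) homopolymer template-primer. IC50 taken from inhibition of incorporation.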

Another data set deals with MT4. The data set can be described thus: Cytotoxicity against mock-infected MT4 cells. The data set is classed as functional. The conditions noted are these: Homo sapiens.
Data set [2] has as its system Human immunodeficiency virus 1. Briefly: Antiviral activity against HIV1 3B in MT4 cells by MTT assay. The data set is classed as functional, organism-based. The conditions noted are these: Human immunodeficiency virus 1, 3B. A digest of the protocol: (§1)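 MT-4 cells infected with HIV-1 IIIB or HIV-2 ROD; protection from virus-induced cytopathicity read by MTT assay. EC50 taken as the concentration giving 50% inhibition of cytopathicity.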
For orientation: Formazan colour is commonly taken as a measure of viable cells.

Data set [3] deals with Human immunodeficiency virus 1. The data set can be described thus: Antiviral activity against HIV1 RF in CEM-SS cells by MTS cytoprotection assay. Format: functional, organism-based. The conditions noted are these: Human immunodeficiency virus 1, RF. A digest of the protocol: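 CEM-SS cells infected with HIV-1 RF; cytoprotection against viral cytopathic effect read by MTS assay. EC50 taken as the concentration giving 50% inhibition of cytopathicity.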

The nature of data set [4]: Half life in rat plasma. Format: ADME. The gist of the method:
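In vitro hydrolytic stability in rat plasma, with 1,1-diphenylethylene or benzophenone as internal standard. Half-life reported in minutes with SD.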

Data set [5] deals with Human immunodeficiency virus 2. The data set can be described thus: Antiviral activity against HIV2 ROD in MT4 cells by MTT assay. Format: functional, organism-based. The conditions noted are these: Human immunodeficiency virus 2, ROD. A digest of the protocol: as §1
The test system of another data set is CEM-SS. The data set can be described thus: Cytotoxicity against mock-infected CEM-SS cells. The conditions noted are these: Homo sapiens. Format: functional.

As usually defined, the IC50 is the midpoint of a concentration-inhibition curve. For orientation: CC50 means the concentration giving 50% cytotoxicity. Read a high CC50 as lower toxicity to the cells. As usually defined, the EC50 is the concentration that produces a half-maximal response. What is called half-life is the time needed for the level to fall by half in the phase considered.

Bounds are passed on as bounds.

As to `COC(=O)CCC/C=C(\c1cccc(C#N)c1)c1cc(C)c(OC)c(C(=O)OC)c1`, the half-maximal inhibitory concentration (IC50) in data set [1] came out at 0.54 µM. For the same molecule, the cytotoxic concentration (CC50) with MT4 is 10.6 µM; with CEM-SS it was 10.9 µM. In addition, the EC50 in data set [2] is 0.47 µM; in data set [3] it was 0.46 µM; in data set [5], above 10.6 µM. The same molecule yielded a half-life in data set [4] of 1.32 min.
For the molecule `COC(=O)CCCC=C(c1cccc(C#N)c1)c1cc(C)c2oc(=O)n(C)c2c1`, the IC50 in data set [1] came out at 26.4 µM. For the same molecule, the CC50 with MT4 amounted to 54.2 µM; with CEM-SS, 12.9 µM. Besides, the EC50 in data set [2] is above 54.2 µM; in data set [3] it was above 100 µM; in data set [5], above 54.2 µM. In data set [4], the half-life worked out at 1.18 min.
Regarding `COC(=O)CCC/C=C(\c1cc(C)c(OC)c(C(=O)OC)c1)c1cc(C)c2on(C)c(=O)c2c1`, the 50% inhibitory concentration (IC50) in data set [1] amounted to 2 µM. Further, the results for the cytotoxic concentration (CC50) in the data set on MT4 and in the data set on CEM-SS were 27.1 µM and above 5 µM, respectively. The concentration giving a half-maximal response (EC50) in data set [2] was 3.1 µM; in data set [3], 1.1 µM; in data set [5], above 27.1 µM. Also, the half-life in data set [4] is 1.85 min.
Consider `COC(=O)CCCC=C(c1cccc(C#N)c1)c1cc(C)c2on(C)c(=O)c2c1`, for which the half-inhibitory concentration (IC50) in data set [1] came out at 49.6 µM. The concentration giving a half-maximal response (EC50) in data set [3] was above 100 µM. The molecule also yielded a CC50 in the data set on CEM-SS of 14 µM.
Take `COC(=O)CCC/C=C(/c1cc(C)c(OC)c(C(=O)OC)c1)c1cc(C)c2oc(=O)n(C)c2c1`: the IC50 in data set [1] was 0.02 µM. In addition, the EC50 was found to be 0.09 µM in data set [2] and 0.03 µM in data set [3].
As for `COC(=O)CCC/C=C(/c1cc(C)c2on(C)c(=O)c2c1)c1cc(C)c2oc(=O)n(C)c2c1`, the IC50 in data set [1] turned out to be 49.2 µM. In addition, the CC50 in the data set on MT4 was 36.5 µM; in the data set on CEM-SS, 11.1 µM. Besides, the values for the EC50 in data set [2], in data set [3] and in data set [5] were 4.49 µM, 1.79 µM and above 36.5 µM, respectively. The half-life in data set [4] turned out to be 0.46 min.
Turning to `COC(=O)c1cc(/C(=C\CCN2CCOC2=O)c2cc(C)c3on(C)c(=O)c3c2)cc(C)c1OC`, in data set [1], the IC50 was found to be 9.86 µM. The molecule also displayed an EC50 in data set [3] of 2.7 µM. Also, the half-life in data set [4] was 22.1 min. Besides, the CC50 with CEM-SS stood at 16.3 µM.
On to `COC(=O)CCC/C=C(/c1ccc(C#N)cc1)c1cc(C)c2oc(=O)n(C)c2c1`, for which, in data set [1], the IC50 stood at 1.2 µM. Also, the cytotoxic concentration (CC50) in the data set with MT4 worked out at 51 µM; with CEM-SS it was 21.9 µM. Moreover, the EC50 in data set [2] is 1.49 µM; in data set [3], 0.59 µM; in data set [5] it was above 51 µM.
`COC(=O)CCC/C=C(/c1cccc(C#N)c1)c1cc(C)c2oc(=O)n(C)c2c1`: the 50% inhibitory concentration (IC50) in data set [1] is 2.8 µM. In data set [3], the EC50 came to 1.73 µM. The molecule further yielded a CC50 with CEM-SS of 11.5 µM.
Turning to `COc1noc2c(C)cc(/C(=C\CCN3CCOC3=O)c3cc(C)c4on(C)c(=O)c4c3)cc12`, the half-maximal inhibitory concentration (IC50) in data set [1] worked out at 7.6 µM. The results for the CC50 in the data set with MT4 and in the data set on CEM-SS were 1.12 µM and 1.54 µM, respectively. Further, the values for the EC50 in data set [2], in data set [3] and in data set [5] were above 1.12 µM, above 9.91 µM and above 1.12 µM, respectively. The molecule further registered a half-life in data set [4] above 1440 min.
